High-throughput results deposited in PubChem by several laboratories.
CRFBP-R2 block – antagonists of CRF-binding protein/CRF-R2 receptor complex; HEK293 CRF-R2/CRF-BP, CRF-induced calcium fluorescence; inhibition, % at 11.8 µM; 350,000 tested, 0.59% active;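 active = inhibition of the ligand-induced calcium signal above about 50% at the single tested concentration, limit read from the data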
KLK7 zymogen act – proKLK7 (human) activation, primary screen; purified proKLK7, EDANS-DABCYL substrate fluorescence; 100% is mature enzyme control, 0% vehicle; activation, % at 7 µM; 370,000 tested, 0.9% active; AID 652039;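 active = activation above the mean of all tested compounds plus 3 SD, computed per campaign excluding outliers beyond control limits, cut at about 13% in these data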
CRFR2-BP ag – agonists of human CRF-binding protein/CRF-R2 receptor complex. HEK293 CRF-R2/CRF-BP, calcium dye fluorescence (FLIPR); percent of saturating CRF peptide response. activation, % at 13.2 µM. 350,000 tested, 0.46% active. AID 588473;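 active = activation of at least 50%, plus an integration ratio under a set limit after plate pattern correction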;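 note: plate controls were neutral control wells without compound for no effect and CRF at EC100 for full effect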
NRP1-CendR mod – alters CendR peptide binding to human NRP-1; O14786; FAM-RPARPAR peptide binding to NRP-1, fluorescence polarization; inhibition, % at 25 µM; 360,000 tested, 0.85% active; AID 602438;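 active = inhibition or corrected inhibition above about 18%, plus a signal ratio from 0.5 to 1.5, limit read from the data, passing the limit was not always enough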
Target sequence (O14786 whole entry, looked up): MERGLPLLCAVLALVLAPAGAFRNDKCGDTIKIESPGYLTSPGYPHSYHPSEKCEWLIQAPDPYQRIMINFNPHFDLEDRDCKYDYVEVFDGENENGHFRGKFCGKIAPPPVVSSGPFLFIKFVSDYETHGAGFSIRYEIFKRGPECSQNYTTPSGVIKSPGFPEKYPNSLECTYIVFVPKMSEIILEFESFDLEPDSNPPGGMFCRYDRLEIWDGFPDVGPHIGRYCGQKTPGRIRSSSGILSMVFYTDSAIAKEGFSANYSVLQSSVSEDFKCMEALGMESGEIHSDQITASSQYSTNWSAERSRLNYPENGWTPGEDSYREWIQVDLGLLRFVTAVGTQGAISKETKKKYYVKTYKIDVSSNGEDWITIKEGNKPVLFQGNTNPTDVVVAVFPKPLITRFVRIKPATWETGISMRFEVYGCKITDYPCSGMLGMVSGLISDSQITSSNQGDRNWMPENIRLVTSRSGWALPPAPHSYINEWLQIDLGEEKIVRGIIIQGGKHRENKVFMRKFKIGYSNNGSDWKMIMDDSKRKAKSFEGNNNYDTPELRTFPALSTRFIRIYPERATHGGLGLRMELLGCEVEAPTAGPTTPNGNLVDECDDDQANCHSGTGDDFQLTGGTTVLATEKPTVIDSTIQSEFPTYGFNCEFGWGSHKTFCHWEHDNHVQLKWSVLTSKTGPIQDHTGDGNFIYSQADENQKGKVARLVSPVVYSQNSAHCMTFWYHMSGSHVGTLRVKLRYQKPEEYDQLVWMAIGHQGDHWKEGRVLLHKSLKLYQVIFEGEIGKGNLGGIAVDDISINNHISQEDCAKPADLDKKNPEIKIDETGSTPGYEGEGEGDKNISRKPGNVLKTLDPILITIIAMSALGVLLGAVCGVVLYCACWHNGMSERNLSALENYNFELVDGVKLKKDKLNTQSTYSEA
Tn7 DDE FP – DD(E)-Tn7 binding inhibition, primary FP screen. P02675. FP displacement of FITC-Tn7 peptide from fibrin DD(E); 0% = median of compound wells per plate. inhibition, % at 8.3 µM. 370,000 tested, 0.13% active;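 active = inhibition above the mean of compounds falling within the control limits plus 3 SD of them, cut at about 14% in these data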;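 note: 0% = plate median of compound wells and 100% = 10 µM Aha-Tn7 peptide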
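Measure: % inhibition scaled between sample-field median and high-control FP; Test system: human fibrin DD(E); Quantity: 2 µM final DD(E) protein; Doses: one dose, 8.3 µM nominal; Schedule: compound with protein 10 min, then 3 h after probe, room temperature; Detection: fluorescence polarization; Medium: Tris buffer with calcium and detergent, pH 7.8.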
Tn6 DDE FP – DD(E)-Tn6 binding inhibition, primary FP screen. 370,000 tested, 0.21% active. AID 720509. inhibition, % at 8.3 µM. P02675. Fibrin DD(E) TRITC-Tn6 fluorescence polarization displacement;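 active = inhibition above a per-campaign cutoff: mean of compounds within control limits plus 3 SD, cut at about 15% in these data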;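 note: 0% = median of all compound wells on the plate and 100% = blocking peptide control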
Numbers without * were called inactive; x = not tested or not shown. In the library only some 2.9% were active in any assay of this set; here they are far more common.

SMILES	CRFBP-R2 block	KLK7 zymogen act	CRFR2-BP ag	NRP1-CendR mod	Tn7 DDE FP	Tn6 DDE FP
Cc1cc(O)c(C2(O)C(=O)Nc3cc(Br)ccc32)cc1C (stereo not drawn)	121.1*	0.4	4.1	-6.3	-1.2	-7.6
Cc1ccc(C(=O)OCCn2cc(C#N)c(=O)[nH]c2=O)cc1	-5.8	-0.2	0.0	26.6*	-5.9	3.6
Cc1cc(C)nc(N2CCN(C(=O)CSc3nc4ccccc4nc3N3CC(C)OC(C)C3)CC2)n1 (stereo not drawn)	x	-0.9	x	x	-3.8	-2.1
O=C(NC(=O)N1CCCCC1)c1ccccc1	7.2	-0.1	0.5	26.5*	0.7	-3.2
N#CC1=C(N)OC2=C(C(=O)CC(c3ccccc3)C2)C1c1ccc2c(c1)OCO2 (stereo not drawn)	59.5*	0.4	-2.3	-9.8	-7.9	4.0
Cc1cc(C(=O)CN2C(=O)NC(C)(CC(C)C)C2=O)c(C)n1-c1ccc2c(c1)OCO2 (stereo not drawn)	80.4*	0.1	-2.7	-6.1	-4.0	-6.3
C=CCN1C(=O)[C@@H](CC(=O)NCc2cccc3ccccc23)[C@]2(C(=O)OCC)CCCCC/C=C/12	x	0.2	x	x	-1.4	-2.0
Cc1nnc(SCCOc2ccccc2)s1	5.8	0.3	5.1	50.9*	7.1	3.0
COC/C=C/C1=CC2=CC(=O)C(C)(OC(=O)c3cnc4ccccc4n3)C(=O)C2=CN1Cc1ccco1 (stereo not drawn)	1.0	1.2	-0.6	29.6*	-2.4	2.6
CN(C(=O)[C@@H](C1CC1)[C@@H](O)c1ccc2ccccc2c1)c1ccccc1	x	-0.2	x	x	-3.8	-5.3
O=S(=O)([N-]c1nc2ccccc2nc1-[n+]1ccc(-c2ccncc2)cc1)c1ccccc1	-99.3	5.9	223.9*	66.4	1.2	-0.2
Cc1ccc(S(=O)(=O)Nc2ccc3ccccc3c2[N+](=O)[O-])cc1	90.2*	-0.4	-8.7	-12.5	5.0	-6.2
CCCCNC[C@@]12CO[C@H](c3ccc(Cl)cc3)N1[C@@H](c1ccc(Cl)cc1)SC2	x	0.7	x	x	2.2	4.0
Cc1ccc(NC(=O)CSc2nnc(-c3ccc(S(=O)(=O)N4CCCC4)cc3)o2)cc1C	-9.9	-0.8	5.0	26.0*	-0.1	-3.4
CCOC(=O)c1c(NC(=O)C(=O)N/N=C/c2ccc(O)c(OC)c2)sc2c1CCCCC2	54.7*	-0.4	-1.6	5.8	3.1	0.6
COCc1cc(=O)n2[nH]c(-c3ccccc3)cc2n1	78.8*	-0.3	-4.4	8.9	8.6	5.2
CCc1cc(C(=O)OC)c(NC(=O)c2cc(Br)cs2)s1	-19.0	x	5.8	6.2	x	x
COc1ccc(N2C(=O)c3ccccc3NC2c2ccc(NC(C)=O)cc2)c(OC)c1 (stereo not drawn)	-3.7	3.6	-0.2	9.4	-8.4	-5.4
CC1CCCC(C)N1C(=O)COC(=O)COc1ccc(C#N)cc1 (stereo not drawn)	72.0*	0.5	0.5	-9.5	-7.5	-2.4
COc1ccc(C2C3=C(CC(C)(C)CC3=O)Nc3c2c(=O)n(C)c(=O)n3C)cc1OC (stereo not drawn)	112.6*	-13.8	2.1	4.3	-0.6	-0.9
COc1ccc(CNS(=O)(=O)CC2NCCc3ccccc32)cc1 (stereo not drawn)	x	-0.4	x	x	-3.9	-3.9
COC(=O)[C@]12C[C@H](CC(=O)N3CCCC3)C(=O)N(CCC3=CCCCC3)C1=C[C@H](C(C)C)O[C@@H]2C1CC1	x	-0.7	x	x	3.6	-1.9
CC(=O)c1c(O)ccc2c(-c3ccccc3)cc(=O)oc12	7.0	5.5	-0.2	0.1	1.5	0.1
CS(=O)(=O)c1ccc(-c2nn[nH]n2)cc1	7.7	0.7	-0.9	-5.4	2.0	3.6
OCCCN1CCC2(CCC(c3ccccc3)CC2)C1 (stereo not drawn)	x	0.0	x	x	5.5	-1.7
SMILES	CRFBP-R2 block	KLK7 zymogen act	CRFR2-BP ag	NRP1-CendR mod	Tn7 DDE FP	Tn6 DDE FP
CNc1cncc(-c2cccc(C(C)=O)c2)n1	x	-0.4	x	15.0	5.2	-2.0
NS(=O)(=O)c1ccc(NC(=O)CSc2nnc(C3CC3)n2C2CC2)cc1	10.1	-0.6	-1.1	-2.0	-4.2	7.4
O=C(NCc1ccc(F)cc1)c1cccc2c1C(=O)c1ccc(N3CCC(Cc4ccccc4)CC3)cc1S2(=O)=O	-51.4	-0.1	125.9*	148.3	7.9	-12.1
Cn1c(=O)c(-c2ccccc2)cc2ccccc21	9.8	0.1	-0.7	-17.7	0.1	-0.4
CN1CCN(S(=O)(=O)c2ccc(NC(=O)Nc3cccc(Cl)c3)cc2)CC1	-8.8	-0.1	0.6	27.0*	2.5	-15.5
Cc1ccc(C(=O)NCCN(C)C)c(C)c1	1.1	0.0	-0.5	-4.4	6.8	0.7
C=C1C(C(=O)Nc2ccccc2)C1C(=O)Nc1ccccc1 (stereo not drawn)	59.5*	0.8	0.2	2.6	-4.8	1.2
O=C(Nc1cccc(Cl)c1)Nc1cc(S(=O)(=O)N2CCCCC2)ccc1Cl	-10.2	0.0	4.6	3.3	4.7	55.1*
CN1C(=O)C(N=Nc2ccc([N+](=O)[O-])cc2)SC1=S (stereo not drawn)	68.1*	0.1	70.3*	-12.1	5.3	5.1
Cc1nc2c(C(=O)NCCc3ccccc3)c[nH]n2c(=O)c1Cl	50.8*	0.3	-3.3	-6.9	9.4	-10.2
CC(C)Oc1cc(NC(=O)CS(=O)CC(=O)N(C)C)c(Cl)cc1Cl (stereo not drawn)	-13.3	0.2	-1.1	25.2*	0.7	13.4
C[C@H]1[C@@H](OC(=O)N2CCCC2)CC[C@@]23CCCN2C(=O)CCC[C@@H]13	x	x	x	x	-6.9	2.3
Cc1nc(CNS(=O)(=O)c2ccc3ccccc3c2)cs1	64.7*	-1.1	-2.5	9.9	0.8	1.3
Cc1ccc(-n2nc3ccc(N)cc3n2)cc1Cl	-22.1	-48.9	9.8	-2.7	6.6	-0.6
Cc1nn(-c2ccccc2)c(C)c1C(=O)OCC(=O)Nc1ccccc1	-0.6	0.3	1.4	26.1*	-1.8	-10.4
COC(=O)[C@]1(C#N)CC(=O)N(C(C)C)[C@@H]1c1ccccc1	x	0.3	x	x	-0.1	-0.8
Nc1nnnn1/N=C/c1cc(Cl)cc(Cl)c1O	-107.5	3.3	138.4*	132.6	-1.9	1.9
COc1ccc(NC(=O)NC(C)(C(F)(F)F)C(F)(F)F)cc1	2.5	-0.1	1.5	-5.1	-3.0	1.8
Nc1c(C(=O)N2CCCCCC2)oc2ccccc12	112.5*	0.3	-0.4	6.7	1.8	3.5
COc1ccc(N=C2C(=O)Nc3c(C)cccc32)cc1	93.6*	0.1	-1.0	-2.4	2.5	2.8
CN(CC(=O)Nc1ccc(F)cc1)C(=O)c1ccc(OCc2cn3ccccc3n2)cc1	-5.2	0.3	1.4	27.0*	-0.5	-1.2
CNC(=O)C[C@@H]1CC[C@@H]2[C@H](COC[C@H](O)CN2S(=O)(=O)c2ccccc2Cl)O1	x	0.0	x	32.0*	4.6	8.6
